System: MS2 coat protein
Experiment: apparent Kd, MS2 coat protein; higher = weaker binding; RNA-MaP array; FMN 200 µM where present
Outline: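 Designs on Illumina sequencing-chip clusters, transcribed by stalled E. coli RNA polymerase, were exposed to SNAP-549-labelled MS2 coat protein in doubling steps from 0.7 or 1.5 nM up to 3 µM, without and then with constant ligand. The buffer held 100 mM Tris-HCl pH 7.5, 80 mM KCl, 4 mM MgCl2, BSA, DTT, yeast tRNA and Tween-20. Apparent Kd values are medians of filtered per-cluster binding-curve fits to green signal normalised to red-channel RNA signal and control-cluster median Fmax.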

[1] = designed as: ON switch for flavin mononucleotide, no ligand
[2] = ligand present: flavin mononucleotide, designed as: ON switch for flavin mononucleotide
[3] = designed as: OFF switch for flavin mononucleotide, no ligand
[4] = ligand present: flavin mononucleotide, designed as: OFF switch for flavin mononucleotide

| Sequence | apparent Kd [1] | apparent Kd [2] | apparent Kd [3] | apparent Kd [4] |
| --- | --- | --- | --- | --- |
| CCACGUGCUCAGAAGGGCUUUAAACACAAAUUAGCAGGAUAUGAGGACCGGUCGUGACAUGAGGAUCACCCAUGUUUUGUCUAG | 38.6 nM | 12.2 nM |  |  |
| UUUUAGUCAGGAUAUACAUUUUUUUAAUUAUUUAUAAUAUUACAUGAGGAUCACCCAUGUAGAAGGGACAUUUU |  |  | 28.6 nM | 26.2 nM |
| CUGAUGUUAGGAUAUCAGGCACCCGCCACUGGCAGGGCGCAUGAGAAGGGACAUGAGGAUCACCCAUGUAGUAA |  |  | 25.2 nM | 60.1 nM |
| UUCGUGCAGCUUUGCUGUACGCGUACAUGAGGAUCACCCAUGUAGGAUAUAGUAGGCAAAGCUUACUAGAAGGAUAUAGUGAUC |  |  | 47.6 nM | 47.3 nM |
| AAGACCAGAGGAUAUCAGACGCGGCACAUGAGGAUCACCCAUGUAUUCCCGUCUGCCGACUGAGAAGGUUGGAAAG |  |  | 12.5 nM | 17 nM |
| GUAGCUAUCGGAGGAUAUUCAUAUCGGAAACGGACAUGAGGAUCACCCAUGUGGCGAAAGCCUUGGGAGAAGGCCGAUAGCUAC | 144 nM | 9.42 nM |  |  |
| AUAUAUAGUGUGAGGAUAUGCUGGUCCUUGGAUCAGCAGAAGGCACAUGAGGAUCACCCAUGUAGUUUAUUUUU |  |  | 24.5 nM | 102 nM |
| GGACGUCACAUGAACAUGAGGAUCACCCAUGUAACUAGACAUGAGGAUAUGGAACCUAAUUGGUUCCAGAAGGCAUGGACGUCC | 194 nM | 32.2 nM |  |  |
| AAAAUACAUGAGGAUCACCCAUGUCAGGAUAUUCCUGCAGCCUUGAAUAUGGGCUGGUGAAGAAGGGACGGUGA |  |  | 40.1 nM | 105 nM |
| UUAAUAGUAGGAUAUACAUGAGGAUCACCCAUGUAGCAACUACACAAAGGAACCUGAUGUAGAAGGACUCCCAA |  |  | 14.4 nM | 14.5 nM |
| CCCGUGUAAGGAUAUGACAAUGGUAUCUUCGGAUACCAUUGUCAGAAGGUACAUGAGGAUCACCCAUGUAACAC |  |  | 28.8 nM | 108 nM |
| CAGCGAAAGCUGAAUCUGUAGAGAGAGGAUAUACAAGAAUAAAUCCAUACAUGAGGAUCACCCAUGUAGAAGGCUCUCUACAGU |  |  | 7.41 nM | 26.6 nM |
| GCGUAGAUAGCAGGAUAUAUGUUUCCUACAUGAGGAUCACCCAUGUAGGUGAUCAGCCGAGAAAAGUAGAAGGGCUAUCUAUGC | 17.4 nM | 14.5 nM |  |  |
| GCCCAGCCCAGGCCCACGGCAUCACAGGAUAUGCCGAUAACAUGAGGAUCACCCAUGUCAACUCCGCAGAAGGGUGAUAUCGUG | 121 nM | 22.1 nM |  |  |
| ACAGCGGCAGGAUAUGCAUGCUCCGACUUAUGCCUACAAAGACAUGAGGAUCACCCAUGUAGAAGGGCCAGCGG |  |  | 13.8 nM | 15.2 nM |
| GUUUAUUUACAGAAGGUGUUUUACAUGAGGAUCACCCAUGUUUAAAGGUAUAAAGAAUUUAUUUACAAGGAUAUGUACAAUUUU | 34.1 nM | 22.1 nM |  |  |
| UCAUUUAUCACAGGAUAUAUUAGUAUACAGUUGUUUGGUUAUUACAUAUUAAUAGAAGGGUGGAACAUGAGGAUCACCCAUGUA | 616 nM | 282 nM |  |  |
| CGCGAUGCGGUUGGCCCUGGGCGAGAGGAUAUGGGCAGCAGGACAUGAGGAUCACCCAUGUUCUCUCAGAAGGCUCGAGCAGGC | 247 nM | 24.5 nM |  |  |
| GUGCACACUCGAGGAUAUCGGAGUUUUCUUCUUCGAGAAGGCGAUUCGUGCCGUGUUAUUUUGGACAUGAGGAUCACCCAUGUG | 93.3 nM | 34.5 nM |  |  |
| UAUAUAUAGUAAGGAUAUGUAUUUAUUUAAUAAACAGAAGGUACUGACAUGAGGAUCACCCAUGUUUUAGUGUGGGCAUGUAGA |  |  | 79.7 nM | 149 nM |
| UAAAAGGAAGGAUAUACACUUCAAAACCUCAUGUGACUUUCACAUGAGGAUCACCCAUGUAGAAGGUCCAAGGC |  |  | 24 nM | 33.9 nM |
| CAAACAAGUGCGAGCUGACACAUGAGGAUCACCCAUGUAACACAGGAUAUCUGUCAAGGCGUGAAAGAGAAGGGUGGUCGGAAA | 226 nM | 375 nM |  |  |
| AAUAACAGAGGAUAUACUAUUUUAUGUAUUUAUUAUUUUAAACAUGAGGAUCACCCAUGUAGAAGGCUGAUUGA |  |  | 29.9 nM | 28.4 nM |
